Assay results taken from ChEMBL document CHEMBL4513216, “Probing the Open Global Health Chemical Diversity Library for Multistage-Active Starting Points for Next-Generation Antimalarials” (ACS Infect Dis, 2020).

Assay: Toxicity liver stage against HepG2, at 10uM
Assay type: cell-based
Set-up: test concentration 10 uM, cell line HepG2-A16-CD81EGFP
Conditions: human, HepG2-A16-CD81EGFP cells; read-out: INHIBITION
How it was run: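 Uninfected HepG2-A16-CD81EGFP cells, 3 × 10^3 per well, 1536-well, plated on prespotted compound at 10 μM final, parasite-free screening media added to match infected plates; puromycin 10 μM positive, DMSO 0.5% negative; run in parallel with 48 h PbLuc assay at 37 °C, 5% CO2; viability by CellTiter-Glo luminescence, normalized to controls.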

Compound	cytotoxicity at 10 µM
COc1ccc(Cl)cc1C(=O)NCc1cnn(C)c1C	6.81%
CCC(CC)C(=O)N1CCN(Cc2nc3ccccc3c(=O)[nH]2)CC1	-17.6%
COC(=O)c1ccc(NC(=O)CCNCc2ccco2)cc1	-3.64%
O=C1CO[C@H]2CN(Cc3cccnc3)C[C@H]2N1	-4%
O=S(=O)(Cc1ccccc1)NC[C@H]1Cn2ccnc2CO1	6.88%
CC1=Nc2c(c(=O)[nH]n2C2CCCCC2)C(c2ccc(C(=O)O)cc2)S1 (centres undefined)	-7.92%
Cc1nc(C(=O)N2CCN(S(=O)(=O)N(C)C)CC2)c(-c2ccccc2)s1	3.67%
CC(C)Oc1ccc(C(=O)N2CCCSCC2CN(C)C)cc1 (centres undefined)	9.9%
O=C(Nc1cccnc1)c1nn(C2CCS(=O)(=O)C2)c2c1CCCC2 (centres undefined)	7.41%
COc1ccc(C2CC(=O)Nc3nc(N4CCOCC4)sc32)c(OC)c1 (centres undefined)	53.8%
Cn1ncc(C(=O)N2CCN(C(=O)c3ccco3)CC2)c1Cl	2.88%
Cc1cncc(C2CCN(Cc3cnc(C)nc3)CC2)n1	5.38%
Cn1ccc(C(=O)N2CCCC2c2[nH]ncc2C(N)=O)n1 (centres undefined)	15.3%
NC(=O)CN1CCCCC1c1nc(N)ncc1-c1cccc(F)c1 (centres undefined)	-13.5%
Cc1cc(N(C)C)nc(C2(C)CCCN2C(=O)c2ccn(C)n2)n1 (centres undefined)	-1.06%
CC(=O)Nc1nc(C2CCN(C(=O)C3CCC3)CC2)cs1	-2.36%
COCC(=O)N1CCCC(c2cccc(-n3ccnc3)n2)C1 (centres undefined)	-9.69%
O=C(N1CCCCC1)N1CCCC1c1nnc2n1CCNC2 (centres undefined)	13.6%
Cc1cc(C2CCCN2Cc2nc(-c3ccco3)no2)on1 (centres undefined)	7.53%
CC1COc2ccccc2N1C(=O)c1cscn1 (centres undefined)	11.5%
COc1ccc(CNC(C)c2cnn(C)c2)cc1OC1CCCC1 (centres undefined)	-0.734%
Cc1nc(CN2CCCN(CC(=O)N(C)CCC#N)CC2)no1	6.28%

Compound	cytotoxicity at 10 µM
COc1c(C(=O)NC(C)CC(=O)c2cccs2)c(C)nn1C (centres undefined)	-10.1%
COCc1cccc(NCc2cccnc2)c1	4.16%
CCc1nc(CN(C)C2CCN(Cc3ccc(Cl)s3)C2)no1 (centres undefined)	9.41%
O=C(c1cn(-c2ccccc2C(F)(F)F)nn1)N1CCSCC1	-0.111%
CSCCc1ccc(NC(=O)NC(C)Cn2cncn2)cc1 (centres undefined)	2.56%
CC(C)CCN1CCN(C(=O)c2cccnc2-n2cncn2)CC1	6.37%
CCN(CC)Cc1ccc(C(=O)NC2CCc3cc(Br)ccc32)o1 (centres undefined)	-3.3%
O=C(NCC1CCN(c2ccncc2)CC1)C(O)c1ccccc1 (centres undefined)	8.15%
Cc1cccc(N2CCC(NCc3cnc(C4CCC4)s3)CC2)n1	6.08%
CC(C)=CCN1CCN(C(C)c2cccnc2)CC1 (centres undefined)	-2.65%
Cc1cc(S(=O)(=O)NCC(C)(O)CN(C)C)c(F)cc1F (centres undefined)	10%
CCC(C)(COc1ncccc1Cl)NCC(=O)Nc1ccc(Br)cn1 (centres undefined)	-2.89%
Cc1cnn(C2CN(CC(O)Cn3cccn3)C2)c1 (centres undefined)	9.12%
Cc1ccc(C)n1-c1c(C(=O)NCC(c2ccsc2)N(C)C)cnn1C (centres undefined)	17.1%
COc1ccc(C(C)NCc2cnnn2C)cc1F (centres undefined)	-9.72%
Cc1cc(C)n(Cc2ccc(C(=O)NCCN3CCOCC3)cc2)n1	-14.8%
CCc1nnc2n1CCN(C(=O)c1cnc3ccccc3n1)C2	-7.7%
COCCN1CC[C@@H]2OC[C@H](C(=O)N(C)Cc3ccccn3)C[C@@H]2C1	-98.5%
CCN1Cc2ccccc2CC2(CCN(C(=O)N(C)C)CC2)C1=O	8.3%
O=C1CO[C@@H]2CNC[C@H]2N1CC1CC1	-95.7%
Cc1ncsc1CN1C[C@@H]2CN(S(C)(=O)=O)CCO[C@@H]2C1	-105%
Cn1cc(CN2C[C@@H]3CCC[C@@H](OCc4cccnc4)[C@@H]3C2)cn1	-107%

Compound	cytotoxicity at 10 µM
CS(=O)(=O)N1C[C@@H](NC(=O)c2ccno2)[C@@H]2OCCC[C@@H]21	-108%
Cc1occc1C(=O)N1CCC2(CCC2NC(=O)c2ccn(C)c2)CC1 (centres undefined)	-1.75%
Cc1ccc(CN2CC[C@H]3OCC[C@@H](c4nc(C)no4)[C@H]3C2)cc1	-6.95%
Cc1[nH]c2ccccc2c1-c1ccnc(N[C@@H](CO)C(C)C)n1	-4.19%
COc1ccc(CN(CC2CCCO2)C(=O)CN2CCOC2=O)cc1 (centres undefined)	-1.39%
Cc1ccc(CN2C[C@H]3C(=O)N(CC4CC4)C[C@@]3(C(=O)O)C2)c(F)c1F	7.47%
CCc1nc(NC(=O)NCCc2scnc2C)nn1C	0.102%
C[C@@H]1CC[C@@H](C)N1C(=O)c1cc(COc2ccccc2)[nH]n1	4.82%
CCc1nc(C)c(CC(=O)N2CCC3(CC2)OCCCC3O)c(=O)[nH]1 (centres undefined)	9.16%
CC(C)N1CCC(CC(=O)NC(C(=O)O)c2cccc(F)c2)CC1 (centres undefined)	-0.114%
O=C(NCc1nnc2n1CCCC2)c1cn(-c2ccccc2)nn1	-2.12%
CCc1[nH]c2ccc(CNC(=O)c3cnc(N)nc3C)cc2c1C	-3.56%
c1ccc(CCN2CCN(C3CCOC4(CCOCC4)C3)CC2)cc1 (centres undefined)	-3.79%
CC(C)=CCN1C[C@@H]2CN(C(=O)c3ccc(CO)cc3)C[C@]2(C(=O)O)C1	2.21%
Cc1cc(C)c2c(NCC3(O)CCCCC3)ncnc2n1	-7.13%
CCN(CCN1CCOCC1)C(=O)c1cccnc1	7.42%
Cc1ccc(CSc2nc(N)cc(NCCC(=O)N3CCCC3)n2)cc1	1.87%
CN(Cc1ccsc1)Cc1nc(-c2ccncc2)no1	1.93%
Cc1cc(NCCNc2cccnc2)nc(N)n1	-5.86%
COc1ccc(CN2CCN(C(=O)N(C)C)[C@@H]3CS(=O)(=O)C[C@@H]32)cc1F	1.24%
CN(C)CC1(O)CCN(C(=O)c2ccc(-n3cccn3)cc2Cl)C1 (centres undefined)	-0.662%
CC(C)(N)C(=O)N1CCCC(C(=O)c2ccc(C(C)(C)C)cc2)C1 (centres undefined)	-1.1%

Compound	cytotoxicity at 10 µM
CCc1ccc(C(=O)N2CCC(O)(CN3CCOCC3)C(C)(C)C2)[nH]1 (centres undefined)	0.542%
COCCOC(=O)N1CCn2nc(CN(C)Cc3nccs3)cc2C1	1.32%
CC(NS(C)(=O)=O)C(=O)N(C)Cc1cnn(-c2ccc(F)cc2)c1 (centres undefined)	-7.94%
Cc1cc(-c2nn(C)c(Cl)c2CN2CC[C@H](CO)[C@@H](O)C2)no1	2.45%
CCOCCN1CCC=C(C2c3nc[nH]c3CCN2C(C)=O)C1 (centres undefined)	-3.67%
CSCC[C@@H](CO)Nc1ccc(-c2nc(-c3ccccc3C)no2)cn1	3.77%
Cc1ccn2cc(C(=O)N3CCCC(Cn4cc(CO)nn4)C3)nc2c1 (centres undefined)	2.41%
COc1ccc(-c2nc3c([nH]2)CCNC3C(=O)O)c2ccc(C)nc12 (centres undefined)	0.562%
c1ccc(C2CCCN2C2CSCCSC2)nc1 (centres undefined)	-3.77%
CC(C)CCn1c(=O)n(CCn2cccc2)c2cc(C(=O)O)cnc21	-2.95%
CCC(Nc1cccc(OC)c1)C(=O)NCc1nc(C)cc(=O)[nH]1 (centres undefined)	4.91%
CC(C)CN1CCCn2nc(CNC(=O)OCc3ccccc3)cc2C1	1.04%
CNC(=O)C1CC(=O)N(c2cccc(F)c2)C1 (centres undefined)	4.61%
Cc1ccc(CN2CCN(Cc3ccncc3)[C@@H]3CS(=O)(=O)C[C@@H]32)cc1	6.86%
O=C(O)CC[C@@H]1CN(c2ccncc2)CC[C@@H]1N1CCOCC1	0.0482%
Cc1[nH]c2c(C)ccc(C)c2c1CC(=O)NCCCNc1cccnc1	0.0773%
CC(Cn1cccn1)n1cnc2cccc(Cl)c2c1=O (centres undefined)	-5.41%
CCN(CC)S(=O)(=O)N1CCCC(c2ccc(C(=O)O)cc2)C1 (centres undefined)	-7.27%
CN(C)S(=O)(=O)N1CCC2(CCCN(Cc3ccc(F)cc3)C2=O)C1 (centres undefined)	-9.67%
CC(CN1CCCC1)C(=O)N1CCC(c2nccn2CC2CC2)CC1 (centres undefined)	-26.3%
CN(C)CC1(O)CCN(S(=O)(=O)c2ccc(F)cc2)C1 (centres undefined)	-3.09%
Cc1csc2c(=O)n3c(nc12)CCN(C(=O)c1cccnc1)CC3	-2.09%

Compound	cytotoxicity at 10 µM
O=C(NC(Cc1ccsc1)c1nccs1)C1CCOCC1 (centres undefined)	1.9%
Cc1cc(CN2CCN(C(=O)NC(C)Cn3ccnc3)CC2)on1 (centres undefined)	-7.42%
Fc1cccc(CN2CCN(Cc3cscn3)CC2)c1	-0.612%
CN1CCN(c2cc(N3CCCC3CO)ncn2)Cc2ccccc21 (centres undefined)	-5.22%
CC(NC(=O)NCc1ccoc1)c1ccc2c(c1)CCC(=O)N2 (centres undefined)	-1.12%
OCCn1cc(CN2CCN(CCOc3ccccc3F)CC2)cn1	-5.72%
CCc1nc(C2CCCN(C(=O)c3cccc4c3ccn4C)C2)no1 (centres undefined)	-14.4%
Cn1cnc2c1CCN(Cc1ccc(C(=O)N3CCCC3)cc1)C2	-8.62%
COc1ccsc1C(=O)N1CCCC(n2nc(C)nc2C)C1 (centres undefined)	-3.69%
Cc1sc2c(C3CCCNC3)nc(Nc3cccc(F)c3)n2c1C (centres undefined)	1.24%
CCN1C[C@H]2C3(CCN(C(C)=O)CC3)CC[C@@]2(C(=O)N(C)C)C1	-104%
Brc1ccc(CNCc2nnc3n2CCC3)s1	-4.2%
CNC(=O)COC1COC2(CCN(c3cnccn3)CC2)C1 (centres undefined)	-8.44%
CN(C)CCN1CCCC12CCCN(Cc1ccco1)C2 (centres undefined)	10.3%
O=S(=O)(NC1CCC12CCN(CC1CCOCC1)CC2)c1ccccc1 (centres undefined)	-1.34%
Cc1oncc1C(=O)NCc1cc(=O)n2c(n1)CN(CC1CC1)CCC2	-4.5%
CN1CCN(Cc2cn3c(n2)CNCC3)CC1	7.85%
Cc1ccc(N2CCC3(CCN(C(=O)c4ccsc4)C3)CC2)nn1	-0.0395%
O=C(C1CC1)N1CCOC2(CCNCC2)C1	-112%
Cc1ccc(C(=O)N2CCC3(CCCN(c4ncc(F)cn4)C3)C2)cn1 (centres undefined)	-106%
CCN1CCN(c2nc3cn(-c4cnn(CC)c4)c(=O)c-3c[nH]2)CC1	4.01%
